Data as given in ChEMBL document CHEMBL4619701, “Neutral analogs of the heat shock protein 70 (Hsp70) inhibitor, JG-98” (Bioorg Med Chem Lett, 2020).

Key:
CWR22R [1] = assay: Antiproliferative activity against human 22Rv1 cells assessed as cell growth inhibition; assay type: functional, cell-based
PC-3 [2] = assay: Antiproliferative activity against human PC3 cells assessed as cell growth inhibition; assay type: functional, cell-based
MCF7 [3] = assay: Antiproliferative activity against human MCF7 cells assessed as cell growth inhibition; assay type: functional, cell-based
CWR22R [4] = assay: Inhibition of HSP70 in human 22Rv1 cells assessed as reduction in HuR protein level at 0.3 to 5 uM measured after 24 hrs by Western blot analysis; assay type: cell-based
Summary of the method: (§1)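 22Rv1 cells were treated for 24 h at the indicated concentrations, then lysed and analysed by western blot for the named protein. Blots are representative of at least two independent experiments. Quantifications are averages of at least two independent experiments, with error bars as S.E.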

CWR22R [5] = assay: Inhibition of HSP70 in human 22Rv1 cells assessed as reduction in c-Raf1 protein level at 0.3 to 5 uM measured after 24 hrs by Western blot analysis; assay type: cell-based; summary of the method: as §1
CWR22R [6] = assay: Potency index, ratio of JG-98 IC50 to compound IC50 for human 22Rv1 cells; assay type: functional
[7] = Inhibition of HSP70 in human 22Rv1 cells assessed as induction of heat shock response by measuring HSP72 level measured after 24 hrs by Western blot analysis; assay type: cell-based; conditions: cwr22r; summary of the method: as §1
CWR22R [8] = assay: Inhibition of HSP70 in human 22Rv1 cells assessed as reduction in CDK4 protein level at 0.3 to 5 uM measured after 24 hrs by Western blot analysis; assay type: cell-based; summary of the method: as §1
[9] = Inhibition of HSP70 in human 22Rv1 cells assessed as induction of heat shock response by measuring HSP90 level at 0.3 to 5 uM measured after 24 hrs by Western blot analysis; assay type: cell-based; conditions: cwr22r; summary of the method: as §1
PC-3 [10] = assay: Potency index, ratio of JG-98 IC50 to compound IC50 for human PC3 cells; assay type: functional
CWR22R [11] = assay: Inhibition of HSP70 in human 22Rv1 cells assessed as reduction in Akt-1 protein level at 0.3 to 5 uM measured after 24 hrs by Western blot analysis; assay type: cell-based; summary of the method: as §1
MCF7 [12] = assay: Potency index, ratio of JG-98 IC50 to compound IC50 for human MCF7 cells; assay type: functional

Row | SMILES | IC50 (CWR22R [1]) [µM] | IC50 (PC-3 [2]) [µM] | IC50 (MCF7 [3]) [µM] | other results
1 | COc1ccc(Cl)c(Nc2cccc(-c3nc4ccccc4s3)c2)c1 | 2.1 | 2.2 | 0.71 | –
2 | CCn1c(=O)/c(=C2\Sc3ccc(OC)cc3N2C)s/c1=C\c1ccncc1Nc1ccccc1F | 0.19 | 0.1 | 0.13 | –
3 | CCn1c(=O)/c(=C2\Sc3ccc(OC)cc3N2C)s/c1=C\c1ccncc1Nc1ccccc1C | 0.41 | 0.37 | 0.42 | –
4 | CCn1c(=O)/c(=C2\Sc3ccccc3N2C)s/c1=C\c1ccncc1Nc1cc(C)ccc1C | 1.8 | 2 | 1.7 | –
5 | CCn1c(=O)/c(=C2\Sc3cc(F)ccc3N2C)s/c1=C\c1ccncc1Nc1ccccc1F | 0.15 | 0.26 | 0.23 | –
6 | CCn1c(=O)/c(=C2\Sc3ccc(OC)cc3N2C)s/c1=C\c1ccncc1Nc1ccccc1Cl | 0.5 | 0.76 | 0.71 | –
7 | CCn1c(=O)/c(=C2\Sc3ccccc3N2C)s/c1=C\c1ccncc1Nc1ccccc1Cl | 0.46 | 0.78 | 0.75 | –
8 | CCc1ccc2c(c1)S/C(=c1/s/c(=C\c3ccncc3Nc3ccccc3F)n(CC)c1=O)N2C | 1.2 | 2.2 | 1.2 | –
9 | c1ccc(Nc2cccc(-c3nc4ccccc4s3)c2)nc1 | 13 | 4.8 | 13 | –
10 | c1ccc(Nc2nc(-c3nc4ccccc4s3)cs2)nc1 | 3.2 | 6.7 | 3.6 | –
11 | CCn1c(=O)/c(=C2\Sc3ccccc3N2C)s/c1=C\c1ccncc1Nc1ccccc1C | 0.47 | 1.2 | 0.99 | –
12 | CCn1c(=O)/c(=C2\Sc3cc(F)ccc3N2C)s/c1=C\c1ccncc1Nc1ccccc1C | 2.3 | 2.3 | 1.3 | –
13 | CCn1c(=O)/c(=C2\Sc3ccccc3N2C)s/c1=C\c1ccncc1Nc1cc(F)ccc1F | 1.1 | 1.2 | 1.5 | –
14 | CCn1c(=O)/c(=C2\Sc3ccc(C)cc3N2C)s/c1=C\c1ccncc1Nc1ccccc1C | 0.48 | 0.33 | 0.4 | –
15 | CCn1c(=O)/c(=C2\Sc3cc(F)ccc3N2C)s/c1=C\c1ccncc1Nc1ccccc1Cl | 0.49 | 1.2 | 1.3 | –
16 | CCn1c(=O)/c(=C2\Sc3ccccc3N2C)s/c1=C\c1ccncc1Nc1ccccc1F | 0.3 | 0.36 | 0.33 | –
17 | CCn1c(=O)/c(=C2\Sc3ccc(C)cc3N2C)s/c1=C\c1ccncc1Nc1ccccc1F | 0.15 | 0.07 | 0.1 | inhibition (CWR22R [4]): 50%; inhibition (CWR22R [5]): 50%; Ratio IC50 (CWR22R [6]): 7 - 10; inhibition (INH) [7]: Not Active; inhibition (CWR22R [8]): 50%; inhibition (INH) [9]: Not Active; Ratio IC50 (PC-3 [10]): 7 - 10; inhibition (CWR22R [11]): 50%; Ratio IC50 (MCF7 [12]): 7 - 10
18 | c1ccc(Nc2nc(-c3nc4ccccc4s3)cs2)cc1 | 6.9 | 5.5 | 7.6 | –
19 | CCn1c(=O)/c(=C2\Sc3ccc(C)cc3N2C)s/c1=C\c1ccncc1Nc1ccccc1Cl | 0.35 | 0.5 | 0.65 | –
